ChEMBL document CHEMBL2346664, “Synthesis, characterization and in vitro anticancer evaluation of novel 1,2,4-triazolin-3-one derivatives” (2013)
Active and inactive are the calls of the source. The rule behind the calls is not given here.

Columns and labels:
KM12 = assay: Growth inhibition of human KM12 cells assessed as cell growth at 10 '-5 M after 48 hrs by sulforhodamine B assay; assay type: functional; details: KM12, 48 h, read-out: Activity
NCI-H23 = assay: Growth inhibition of human NCI-H23 cells assessed as cell growth at 10 '-5 M after 48 hrs by sulforhodamine B assay; assay type: functional; details: NCI-H23, 48 h, read-out: Activity
SR = assay: Growth inhibition of human SR cells assessed as cell growth at 10 '-5 M after 48 hrs by sulforhodamine B assay; assay type: functional; details: read-out: Activity
MDA-MB-468 [1] = assay: Growth inhibition of human MDA-MB-468 cells assessed as cell growth at 10 '-6 M after 48 hrs by sulforhodamine B assay; assay type: functional; details: MDA-MB-468, 48 h, read-out: Activity
OVCAR-5 [2] = assay: Growth inhibition of human OVCAR5 cells assessed as cell growth at 10 '-6 M after 48 hrs by sulforhodamine B assay; assay type: functional; details: OVCAR-5, 48 h, read-out: Activity
SK-MEL-28 [3] = assay: Growth inhibition of human SK-MEL-28 cells assessed as cell growth at 10 '-6 M after 48 hrs by sulforhodamine B assay; assay type: functional; details: SK-MEL-28, 48 h, read-out: Activity
UACC-257 [4] = assay: Growth inhibition of human UACC257 cells assessed as growth inhibition at 10 uM after 48 hrs by sulforhodamine B assay; assay type: functional; details: UACC-257, 48 h, read-out: GI
SK-MEL-5 = assay: Growth inhibition of human SK-MEL-5 cells assessed as growth inhibition at 10 uM after 48 hrs by sulforhodamine B assay; assay type: functional; details: SK-MEL-5, 48 h, read-out: GI
MDA-MB-435 = assay: Growth inhibition of human MDA-MB-435 cells assessed as growth inhibition at 10 uM after 48 hrs by sulforhodamine B assay; assay type: functional, cell-based
HCT-116 = assay: Growth inhibition of human HCT116 cells assessed as growth inhibition at 10 uM after 48 hrs by sulforhodamine B assay; assay type: functional; details: HCT-116, 48 h, read-out: GI
HOP-92 = assay: Growth inhibition of human HOP92 cells assessed as growth inhibition at 10 uM after 48 hrs by sulforhodamine B assay; assay type: functional; details: HOP-92, 48 h, read-out: GI
SN12C = assay: Growth inhibition of human SN12C cells assessed as cell growth at 10 '-4 M after 48 hrs by sulforhodamine B assay; assay type: functional; details: read-out: Activity
HCT-15 = assay: Growth inhibition of human HCT15 cells assessed as cell growth at 10 '-6 M after 48 hrs by sulforhodamine B assay; assay type: functional; details: HCT-15, 48 h, read-out: Activity
M14 = assay: Growth inhibition of human M14 cells assessed as cell growth at 10 '-7 M after 48 hrs by sulforhodamine B assay; assay type: functional; details: M14, 48 h, read-out: Activity
SNB-19 = assay: Growth inhibition of human SNB19 cells assessed as cell growth at 10 '-7 M after 48 hrs by sulforhodamine B assay; assay type: functional; details: SNB-19, 48 h, read-out: Activity
A498 [5] = assay: Growth inhibition of human A498 cells assessed as cell growth at 10 '-4 M after 48 hrs by sulforhodamine B assay; assay type: functional; details: A498, 48 h, read-out: Activity
Procedure, shortened: (§1)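 Percent growth at each of the five concentrations of the 48 h continuous-exposure NCI SRB screen. Drug stocks were in DMSO at 400× the top final concentration and diluted in medium with gentamicin. Growth was calculated as [(Ti-Tz)/(C-Tz)]×100 when Ti ≥ Tz, or [(Ti-Tz)/Tz]×100 when Ti < Tz. Tz plates were fixed at drug addition; untreated wells served as control. Absorbance was read at 515 nm.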

UACC-257 [6] = assay: Growth inhibition of human UACC257 cells assessed as cell growth at 10 '-4 M after 48 hrs by sulforhodamine B assay; assay type: functional; details: UACC-257, 48 h, read-out: Activity
U-251 = assay: Growth inhibition of human U251 cells assessed as cell growth at 10 '-4 M after 48 hrs by sulforhodamine B assay; assay type: functional; details: U-251, 48 h, read-out: Activity
SF-539 [7] = assay: Growth inhibition of human SF539 cells assessed as cell growth at 10 '-4 M after 48 hrs by sulforhodamine B assay; assay type: functional; details: SF-539, 48 h, read-out: Activity
UO-31 = assay: Growth inhibition of human UO31 cells after 48 hrs by sulforhodamine B assay; assay type: functional; details: UO-31, 48 h
RXF 393 = assay: Growth inhibition of human RXF393 cells assessed as cell growth at 10 '-5 M after 48 hrs by sulforhodamine B assay; assay type: functional; details: RXF 393, 48 h, read-out: Activity
OVCAR-5 [8] = assay: Growth inhibition of human OVCAR5 cells after 48 hrs by sulforhodamine B assay; assay type: functional; details: OVCAR-5, 48 h
IGROV-1 = assay: Growth inhibition of human IGROV1 cells after 48 hrs by sulforhodamine B assay; assay type: functional; details: IGROV-1, 48 h
Procedure, shortened: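 NCI 60-cell-line five-dose screen. Cells were plated at 5,000–40,000/well by doubling time and grown 24 h at 37 °C, 5% CO2. Time-zero plates were TCA-fixed. Drug from DMSO stock was tested at 0.01, 0.1, 1, 10 and 100 µM final for 48 h continuous exposure. Read-out was SRB at 515 nm. GI50 is the concentration giving 50% reduction in net protein increase versus untreated control.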

UACC-62 = assay: Growth inhibition of human UACC62 cells after 48 hrs by sulforhodamine B assay; assay type: functional; details: UACC-62, 48 h
T47D = assay: Growth inhibition of human T47D cells assessed as growth inhibition at 10 uM after 48 hrs by sulforhodamine B assay; assay type: functional; details: read-out: GI
HOP-62 = assay: Growth inhibition of human HOP62 cells assessed as cell growth at 10 '-7 M after 48 hrs by sulforhodamine B assay; assay type: functional; details: HOP-62, 48 h, read-out: Activity
MDA-MB-468 [9] = assay: Growth inhibition of human MDA-MB-468 cells assessed as cell growth at 10 '-8 M after 48 hrs by sulforhodamine B assay; assay type: functional; details: MDA-MB-468, 48 h, read-out: Activity
PC-3 = assay: Growth inhibition of human PC3 cells assessed as cell growth at 10 '-8 M after 48 hrs by sulforhodamine B assay; assay type: functional; details: PC-3, 48 h, read-out: Activity
A498 [10] = assay: Growth inhibition of human A498 cells assessed as cell growth at 10 '-8 M after 48 hrs by sulforhodamine B assay; assay type: functional; details: A498, 48 h, read-out: Activity; procedure, shortened: as §1
SK-MEL-28 [11] = assay: Growth inhibition of human SK-MEL-28 cells assessed as cell growth at 10 '-8 M after 48 hrs by sulforhodamine B assay; assay type: functional; details: SK-MEL-28, 48 h, read-out: Activity
SF-539 [12] = assay: Growth inhibition of human SF539 cells assessed as cell growth at 10 '-8 M after 48 hrs by sulforhodamine B assay; assay type: functional; details: SF-539, 48 h, read-out: Activity
[13] = Growth inhibition of human HCC2998 cells assessed as cell growth at 10 '-8 M after 48 hrs by sulforhodamine B assay; assay type: functional; details: HCC 2998, 48 h, read-out: Activity
[14] = read-out: LD50 (the source's name)

## Cc1cc(=O)oc2cc(OCCn3c(C)nn(-c4ccc(Cl)cc4)c3=O)ccc12
KM12
  growth at 10 µM: 21%
NCI-H23
  growth at 10 µM: 32%
SR
  growth at 10 µM: -6%
MDA-MB-468 [1]
  growth at 1 µM: 77%
OVCAR-5 [2]
  growth at 1 µM: 89%
SK-MEL-28 [3]
  growth at 1 µM: 67%
UACC-257 [4]
  inhibition of growth at 10 µM: 77.5%
SK-MEL-5
  inhibition of growth at 10 µM: 89.2%
MDA-MB-435
  growth inhibition (GI): Active
HCT-116
  inhibition of growth at 10 µM: 84.9%
HOP-92
  inhibition of growth at 10 µM: 52.6%
SN12C
  growth at 100 µM: 37%
HCT-15
  growth at 1 µM: 80%
M14
  growth at 0.1 µM: 101%
SNB-19
  growth at 0.1 µM: 89%
A498 [5]
  growth at 100 µM: -8%
UACC-257 [6]
  growth at 100 µM: 53%
U-251
  growth at 100 µM: -4%
SF-539 [7]
  growth at 100 µM: -12%
UO-31
  GI50: 1.27 µM
  TGI: > 1 µM
UO-31; [14]
  CC50: > 1 µM
RXF 393
  growth at 10 µM: 18%
OVCAR-5 [8]
  GI50: 2.19 µM
  TGI: > 1 µM
OVCAR-5 [8]; [14]
  CC50: > 1 µM
IGROV-1
  GI50: 3.5 µM
  TGI: > 1 µM
UACC-62
  GI50: 1.99 µM
  TGI: > 1 µM
UACC-62; [14]
  CC50: > 1 µM
T47D
  inhibition of growth at 10 µM: 52.6%
HOP-62
  growth at 0.1 µM: 103%
MDA-MB-468 [9]
  growth at 0.01 µM: 94%
PC-3
  growth at 0.01 µM: 97%
A498 [10]
  growth at 0.01 µM: 81%
SK-MEL-28 [11]
  growth at 0.01 µM: 105%
SF-539 [12]
  growth at 0.01 µM: 102%
[13]
  growth at 0.01 µM: 95%
